Data taken from ChEMBL document CHEMBL5137098, “Discovery of Substituted Di(pyridin-2-yl)-1,2,4-thiadiazol-5-amines as Novel Macrofilaricidal Compounds for the Treatment of Human Filarial Infections” (J Med Chem, 2022).
In brackets after ≈: the same amount, converted by molar mass.

Tests used:
[1] = Metabolic stability in human liver S9 fraction assessed as compound remaining at 3 uM measured at 60 mins by LC-MS/MS analysis; type: ADME, subcellular; settings: read-out: Stability
[2] = Metabolic stability in rat liver S9 fraction assessed as compound remaining at 3 uM measured at 60 mins by LC-MS/MS analysis; type: ADME, subcellular; settings: read-out: Stability
[3] = Metabolic stability in human liver microsome assessed as compound remaining at 3 uM measured at 30 mins in presence of NADPH by LC-MS/MS analysis; type: ADME; settings: liver microsomes, read-out: Stability
Procedure, shortened: (§1)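 Liver microsomes at 0.3 mg/mL with 1 mM NADPH in 200 mM phosphate buffer plus 2 mM MgCl2, pH 7.4, at 37 °C. Substrate 3 µM, incubated 30 min, triplicate. Percent remaining measured by LC-MS/MS.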

[4] = Metabolic stability in rat liver microsome assessed as compound remaining at 3 uM measured at 30 mins in presence of NADPH by LC-MS/MS analysis; type: ADME; settings: liver microsomes, read-out: Stability; procedure, shortened: as §1
[5] = test system: Onchocerca gutturosa; assay: Anti-filarial activity against Onchocerca gutturosa adult worms assessed as reduction in worm motility measured every 24 hrs for 5 days by olympus inverted microscopic analysis; type: functional, organism-based
Procedure, shortened: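 Adult worm motility read every 24 h, ending at 120 h. Serial 1-in-4 drug dilutions run to the activity endpoint. EC50 for motility reduction given as geomean, n=2.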

[6] = Octanol/water distribution coefficient, logD of the compound at pH 7.4 sonicated for 30 mins followed by 24 hrs shaking; type: physicochemical
Procedure, shortened: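 Octanol/pH 7.4 0.1 M potassium phosphate partition. Sample at 1000 uM from 10 mM DMSO stock, 10% DMSO final. Sonicated 30 min, then shaken 24 h at 750 rpm at room temperature. Plate centrifuged 3600 rpm for 30 min.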

[7] = Kinetic solubility of compound incubated for 24 hrs; type: physicochemical; settings: for Kinetic_solubility: 24 h
Procedure, shortened: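 10 mM DMSO stock diluted into buffer to 200 µM final, 2% DMSO, run in duplicate. Buffers were pH 7.4 0.1 M potassium phosphate, pH 2.2, 6.8 and 5. Shaken 24 h at room temperature in a filter plate, then filtered by positive pressure. Single-point calibration against DMSO standards.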

[8] = test system: Onchocerca volvulus; assay: Antiparasitic activity against Onchocerca volvulus L5 assessed as reduction in motility at 1 uM; design: scale not given: the % may be the effect or the level left
[9] = Mutagenicity in Salmonella typhimurium TA100 in absence of liver S9 fraction by AMES test; type: toxicity; settings: salmonella enterica subsp. enterica serovar typhimurium
[10] = Mutagenicity in Salmonella typhimurium TA98 in absence of liver S9 fraction by AMES test; type: toxicity; settings: salmonella enterica subsp. enterica serovar typhimurium
[11] = Mutagenicity in Escherichia coli WP2 uvrA in presence of liver S9 fraction by AMES test; type: toxicity, subcellular
[12] = Mutagenicity in Salmonella typhimurium TA1535 in presence of liver S9 fraction by AMES test; type: toxicity, subcellular; settings: salmonella enterica subsp. enterica serovar typhimurium
[13] = Mutagenicity in Escherichia coli WP2 uvrA in absence of liver S9 fraction by AMES test; type: toxicity
[14] = Mutagenicity in Salmonella typhimurium TA97 in absence of liver S9 fraction by AMES test; type: toxicity; settings: salmonella enterica subsp. enterica serovar typhimurium
[15] = Mutagenicity in Salmonella typhimurium TA100 in presence of liver S9 fraction by AMES test; type: toxicity, subcellular; settings: salmonella enterica subsp. enterica serovar typhimurium
[16] = Mutagenicity in Salmonella typhimurium TA1535 in absence of liver S9 fraction by AMES test; type: toxicity; settings: salmonella enterica subsp. enterica serovar typhimurium
[17] = Mutagenicity in Salmonella typhimurium TA97 in presence of liver S9 fraction by AMES test; type: toxicity, subcellular; settings: salmonella enterica subsp. enterica serovar typhimurium
[18] = Mutagenicity in Salmonella typhimurium TA98 in presence of liver S9 fraction by AMES test; type: toxicity, subcellular; settings: salmonella enterica subsp. enterica serovar typhimurium
[19] = test system: P-glycoprotein (human); assay: Efflux ratio of apparent permeability in MDCK-II cells expressing human P-glycoprotein gene at 10 uM measured at 2 hrs by LC-MS/MS analysis; type: ADME, cell-based, Canis lupus familiaris; settings: dog, MDCK-MDR1
[20] = Metabolic stability in mouse liver microsome assessed as compound remaining at 3 uM measured at 30 mins in presence of NADPH by LC-MS/MS analysis; type: ADME; settings: liver microsomes, read-out: Stability; procedure, shortened: as §1
[21] = test system: Litomosoides sigmodontis; assay: Antiparasitic activity against Litomosoides sigmodontis infected in BALB/c mouse assessed as reduction in worm burden at 10 mg/kg, po qd administered for 7 days; type: functional; design: scale not given: the % may be the effect or the level left; settings: time 7 day
[22] = test system: Litomosoides sigmodontis; assay: Antiparasitic activity against Litomosoides sigmodontis infected in BALB/c mouse assessed as reduction in worm burden at 30 mg/kg, sc BID administered for 7 days; type: functional; design: scale not given: the % may be the effect or the level left; settings: time 7 day
[23] = test system: Litomosoides sigmodontis; assay: Antiparasitic activity against Litomosoides sigmodontis infected in BALB/c mouse assessed as reduction in worm burden at 30 mg/kg, po BID administered for 6 days; type: functional; design: scale not given: the % may be the effect or the level left; settings: time 6 day
[24] = test system: Litomosoides sigmodontis; assay: Antiparasitic activity against Litomosoides sigmodontis infected in BALB/c mouse assessed as reduction in worm burden at 30 mg/kg, po BID administered for 7 days; type: functional; design: scale not given: the % may be the effect or the level left; settings: time 7 day
[25] = test system: Litomosoides sigmodontis; assay: Antiparasitic activity against Litomosoides sigmodontis infected in BALB/c mouse assessed as reduction in worm burden at 30 mg/kg, po TID administered for 5 days; type: functional; design: scale not given: the % may be the effect or the level left; settings: time 5 day

SMILES	remaining at 1 h, 3 µM [1] [%]	remaining at 1 h, 3 µM [2] [%]	further results
CC(C)Oc1cnc(-c2nsc(Nc3ncccc3C(C)C)n2)cc1C(F)(F)F	–	–	remaining at 0.5 h, 3 µM [3]: 97%; remaining at 0.5 h, 3 µM [4]: 96%
Cc1cccnc1Nc1nc(-c2cc(C(=O)N(C)C)c(OC(C)C)cn2)ns1	–	–	remaining at 0.5 h, 3 µM [3]: 91%; remaining at 0.5 h, 3 µM [4]: 90%
Cc1ccnc(-c2nsc(Nc3ncccc3C(F)(F)F)n2)c1	56	61	–
CC(C)c1cccnc1Nc1nc(-c2ccc(OC3CC3)cn2)ns1	39	78	Activity [8]: 100%; Kinetic_solubility [7]: 0.2 µM
CC(=O)N(C)c1cc(C(F)(F)F)cnc1Nc1nc(-c2ccc(OC(C)C)cn2)ns1	–	–	efflux ratio at 2 h, 10 µM [19]: 4.1
Cc1cccnc1Nc1nnc(-c2ccc(OC3CCOCC3)cn2)o1	–	–	remaining at 0.5 h, 3 µM [3]: 83%; remaining at 0.5 h, 3 µM [4]: 39%
Cc1cccnc1Nc1nc(-c2ccc(OC3CC3)cn2)ns1	76	61	Activity [8]: 100%
Cc1cccnc1N(c1nc(-c2ccc(OC(C)C)cn2)ns1)C(C)C	79	60	–
Cc1cccnc1Nc1nsc(-c2ccc(OC3CCOCC3)cn2)n1	–	–	remaining at 0.5 h, 3 µM [3]: 77%; remaining at 0.5 h, 3 µM [4]: 89%
Cc1cccnc1Nc1nnc(-c2ccc(OC3CCOCC3)cn2)s1	–	–	remaining at 0.5 h, 3 µM [3]: 100%; remaining at 0.5 h, 3 µM [4]: 89%
Cc1cccnc1Nc1nc(-c2ncc(OC(C)C)cn2)ns1	–	–	remaining at 0.5 h, 3 µM [3]: 96%; remaining at 0.5 h, 3 µM [4]: 90%
CC(C)Oc1ccc(-c2nsc(N(C)c3ncccc3C(C)C)n2)nc1	32	4	–
Cc1cccnc1Nc1nc(-c2ccc(C#N)cn2)ns1	66	73	–
CC(C)Oc1cnc(-c2nsc(Nc3ncccc3N3CCCC3=O)n2)cc1C(F)(F)F	–	–	efflux ratio at 2 h, 10 µM [19]: 3.9
CC(C)Oc1cc(-c2nsc(Nc3ncccc3N(C)C)n2)ncc1C(F)(F)F	100	8	–
Cc1cccnc1Nc1n[nH]c(-c2ccc(OC3CCOCC3)cn2)n1	–	–	remaining at 0.5 h, 3 µM [3]: 92%; remaining at 0.5 h, 3 µM [20]: 70%

SMILES	remaining at 1 h, 3 µM [1] [%]	remaining at 1 h, 3 µM [2] [%]	further results
Cc1cccnc1Nc1nc(-c2ccc(C(=O)N(C)C)cn2)ns1	97	94	–
Cc1cccnc1Nc1nc(-c2ccc(OC(C)C)cn2)ns1	100	100	Activity [21]: 58.8%
CC(=O)N(C)c1cccnc1Nc1nc(-c2cc(C(F)(F)F)c(OC(C)C)cn2)ns1	–	–	efflux ratio at 2 h, 10 µM [19]: 4.5
CC(C)Oc1ccc(-c2nsc(Nc3cc(C(F)(F)F)c(C(C)C)cn3)n2)nc1	100	100	–
CN1CCC(Oc2ccc(Nc3nc(-c4ccccn4)ns3)nc2)CC1	88	99	–
CC(C)Oc1cnc(-c2nsc(Nc3ncccc3N(C)C(=O)C3CC3)n2)cc1C(F)(F)F	–	–	efflux ratio at 2 h, 10 µM [19]: 2.2
CC(C)c1ccnc(-c2nsc(Nc3cc(C(F)(F)F)ccn3)n2)c1	65	45	Activity [23]: 46%
Cc1cccnc1Nc1nc(-c2cc(C(=O)N(C)C)ccn2)ns1	89	78	–
CC(C)Oc1ccc(-c2nsc(Nc3ncccc3C(C)C)n2)nc1	99	82	Activity [24]: 58.8%
CC(C)Oc1ccc(-c2nsc(Nc3ncccc3C(N)=O)n2)nc1	–	–	efflux ratio at 2 h, 10 µM [19]: 4.6
CC(C)Oc1cnc(-c2nsc(Nc3ncccc3N(C)C)n2)cc1C(F)(F)F	–	–	remaining at 0.5 h, 3 µM [3]: 98%; remaining at 0.5 h, 3 µM [4]: 93%
CC(=O)N(C)c1cc(C(F)(F)F)cnc1Nc1nc(-c2cc(C(C)C)ccn2)ns1	–	–	efflux ratio at 2 h, 10 µM [19]: 8.4
CC(=O)N(C)c1cc(C(F)(F)F)cnc1Nc1nc(-c2cc(OC(C)C)ccn2)ns1	–	–	efflux ratio at 2 h, 10 µM [19]: 15.2; Kinetic_solubility [7]: 0.4 µM
CC(C)Oc1ccc(-c2nsc(Nc3ncccc3C(=O)N(C)C)n2)nc1	–	–	efflux ratio at 2 h, 10 µM [19]: 11
COc1ccc(Nc2nc(-c3ccccn3)ns2)nc1	–	–	remaining at 0.5 h, 3 µM [3]: 90%; Activity [25]: 50.1%; remaining at 0.5 h, 3 µM [4]: 78%
Cc1cccnc1Nc1nc(-c2cc(C#N)c(OC(C)C)cn2)ns1	100	84	–

Now from value to compound, other results behind:

remaining at 1 h, 3 µM [1] [%]	remaining at 1 h, 3 µM [2] [%]	SMILES	further results
59	51	COc1ccc(Nc2nc(-c3ccccn3)cs2)nc1	–
86	73	CNc1cccnc1Nc1nc(-c2ccc(OC(C)C)cn2)ns1	–
86	61	Cc1cccnc1-c1nsc(Nc2ccc(N3CCCC3)cn2)n1	EC50 [5]: 40 nM; logD at 24.5 h [6]: 2.65; solubility kinetic at 24 h ([7]; read-out: Kinetic_solubility): 2.17 µM (≈ 0.734 µg/mL)
65	78	Cc1cccnc1Nc1nc(-c2cc(C#N)ccn2)ns1	–
52	32	Cc1cccnc1Nc1nc(-c2ccc(OC3CCN(C4CC4)CC3(F)F)cn2)ns1 (stereo not drawn)	–
86	79	CC(C)Oc1ccc(-c2nsc(Nc3ncccc3N(C)C)n2)nc1	Activity [9]: Non-Toxic; Activity [10]: Non-Toxic; Activity [8]: 100%; Activity [11]: Non-Toxic; Activity [12]: Non-Toxic; Activity [13]: Non-Toxic; Activity [14]: Non-Toxic; Activity [15]: Non-Toxic; Activity [16]: Non-Toxic; Activity [17]: Non-Toxic; Activity [18]: Non-Toxic
83	83	c1ccc(Nc2nc(-c3ccccn3)ns2)nc1	–
78	81	Cc1cccnc1Nc1nc(-c2cc(C3CCN(C)CC3)ccn2)ns1	–
100	93	CC(C)c1cnc(Nc2nc(-c3ncccc3OC3CC3)ns2)cc1C(F)(F)F	–
100	100	COc1cccnc1Nc1nc(-c2ccc(OC(C)C)cn2)ns1	–
84	82	Cc1cccnc1Nc1nc(-c2ccc(OC3CCOCC3)cn2)ns1	–
58	53	Cc1cccnc1Nc1nc(-c2ccc(OC3CC4(C3)CN(C3CC3)C4)cn2)ns1	–
83	76	Cc1cccnc1Nc1nc(-c2ccc(OC3CCN(C4CC4)CC3)cn2)ns1	Activity [22]: 85.5%
45	27	CC(C)c1ccnc(-c2nsc(Nc3ncccc3C(F)(F)F)n2)c1	–
100	91	CN(C)c1cccnc1Nc1nc(-c2ccc(OC3CC3)cn2)ns1	Activity [8]: 100%
72	70	COc1cccnc1Nc1nc(-c2cc(C)ccn2)ns1	–
81	74	Cc1cccnc1Nc1nc(-c2cnc(OC(C)C)cn2)ns1	–
96	81	Cc1cccnc1N(C)c1nc(-c2ccc(OC(C)C)cn2)ns1	–
98	85	Cc1cccnc1Nc1nc(-c2ccc(OC3CCOCC3)cn2)no1	–
